Molecules are shown by their SMILES. The source made the active and inactive calls.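 How the source made its calls, unless noted: active means fluorescence slope higher than the sample average by over 3 SD (cut at about -0.22 in these data, passing the limit was not always enough); inactive means the rest.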

A short description of assay [1]: inhibitors of TNFa-induced NFkB p65 translocation, primary screen, imaging, HUVEC, MLSMR starter and 10KST1 sets (AID 438;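 active means inhibition above 20% together with a positive visual image hit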;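 further: compound added about 3h40 before a 20 min TNFalpha stimulation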;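 on inhibition: signal is the nuclear over cytoplasmic p65 intensity ratio per well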). Particulars: HUVEC TNFa-induced p65 nuclear translocation; cell count: measured here: nuclei count (cytotoxicity indicator), at 2.08 µM; inhibition: at 2 µM, stronger effect = higher value, 0% TNFa-plus-vehicle, 100% no-TNFa wells.
A short description of assay [2]: reduction of polyQ htt aggregates in cells – imaging, exon1htt(103Q)mCFP cells, high-content imaging, primary screen (AID 483;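 active means visual image review flags a hit and inhibition of aggregation exceeds 20%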;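 further: compound exposure lasted 3 days before fixation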;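 on nuclei count: percent of the per-plate median nuclei count of sample wells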). Particulars: exon1htt(103Q)mCFP cell line, aggregate imaging, at 2 µM; inhibition of aggregation: stronger effect = higher value; nuclei count: measured here: cell count, toxicity.
The nature of assay [3]: endothelial E-selectin expression blockers – imaging, HUVEC, immunofluorescence, MLSMR starter and 10KST1 sets, primary screen (AID 487;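 active means visually confirmed hit in the image check and inhibition above 20%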;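 on inhibition: signal is fraction of cell area covered by stained E-selectin grains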;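 on nuclei count: 100% = median nuclei count of all wells on the same plate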). As to conditions: HUVEC TNFalpha-induced E-selectin immunofluorescence imaging, at 2 µM; inhibition: stronger effect = higher value; nuclei count: measured here: cell number, toxicity.
Assay [4] deals with Voltage-gated potassium channel subunit beta-2 (Rattus norvegicus) (UniProt P62483). In words: inhibitors of rat Kvbeta2 reductase activity – biochemical, NADPH fluorescence, primary screen (AID 622).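 Further: slope of raw intensity against log time taken from 70 to 1610 s.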 Particulars: recombinant KvBeta, 4-cyanobenzaldehyde reduction, at 10 µM, stronger effect = higher value.
For assay [5] the target is unchanged. Put plainly: enhancers of rat Kvbeta2 NADPH turnover – biochemical, NADPH fluorescence, primary screen (AID 623;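 active means NADPH fluorescence slope more negative than the mean of all samples by about 3 SD, 99.7% confidence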;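 further: fluorescence intensity change per second fitted from 20 to 320 s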). As to conditions: Recombinant KvBeta, NADPH fluorescence decrease slope, 10 min; at 10 µM; stronger effect = lower value.
Assay [6] deals with Muscarinic acetylcholine receptor M4 (Homo sapiens) (UniProt P08173). Put plainly: M4-linked GIRK flux change, two-sided – cell-based, HEK293 M4/GIRK, thallium flux, BTC-AM, M4 allosteric agonist project, primary screen (AID 625;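 active means fluorescence slope after compound addition differing from the mean of all tested samples at 99.7% confidence, mostly higher but some lower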;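 further: thallium influx through GIRK channels coupled to M4 in HEK293 cells with BTC-AM dye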). As to conditions: at 10 µM, actives lie on both sides. In a few lines:
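System: HEK293 cells with M4 receptor and GIRK channels | Incubation: Cells overnight at 37 °C, BTC-AM loading 1 h, reads 2 min total | Technique: Kinetic BTC-AM fluorescence sampled at 1 Hz, 10 s pre-addition baseline | Measure: Post-addition slope, 15–24 s, of baseline-normalized fluorescence | Control set: Carbachol positive, DMSO negative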

Assay [7] can be described thus: blockers of RIG-like receptor reporter activation – cell-based, Sendai virus stimulus, luciferase, 10K MLSCN set, TLR/RLR signaling modifier project, primary screen (AID 602276;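 active means inhibition at or above 50% at 10 µM; inactive means inhibition below 50%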;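 further: firefly luciferase from ISG56 promoter only with Renilla not read in this screen; 0% = Sendai virus plus DMSO and 100% = medium plus DMSO without virus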). Particulars: HEK293 RL24 IRF3 luciferase reporter, at 10 µM, stronger effect = higher value. On the technique in general: In a reporter assay the amount or activity of a reporter protein is the signal.

A short description of assay [8]: TLR3 IRF3 reporter activation blockers – cell-based, poly I:C stimulus, luciferase, 10K MLSCN set, primary screen (AID 602277;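 active means inhibition of the reporter signal at or above 50%; inactive means inhibition below 50%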). As to conditions: HEK293-TLR3 RL24 IRF3 luciferase reporter, at 10 µM, stronger effect = higher value.

Sequence of Muscarinic acetylcholine receptor M4 (Homo sapiens) (P08173 whole entry, looked up): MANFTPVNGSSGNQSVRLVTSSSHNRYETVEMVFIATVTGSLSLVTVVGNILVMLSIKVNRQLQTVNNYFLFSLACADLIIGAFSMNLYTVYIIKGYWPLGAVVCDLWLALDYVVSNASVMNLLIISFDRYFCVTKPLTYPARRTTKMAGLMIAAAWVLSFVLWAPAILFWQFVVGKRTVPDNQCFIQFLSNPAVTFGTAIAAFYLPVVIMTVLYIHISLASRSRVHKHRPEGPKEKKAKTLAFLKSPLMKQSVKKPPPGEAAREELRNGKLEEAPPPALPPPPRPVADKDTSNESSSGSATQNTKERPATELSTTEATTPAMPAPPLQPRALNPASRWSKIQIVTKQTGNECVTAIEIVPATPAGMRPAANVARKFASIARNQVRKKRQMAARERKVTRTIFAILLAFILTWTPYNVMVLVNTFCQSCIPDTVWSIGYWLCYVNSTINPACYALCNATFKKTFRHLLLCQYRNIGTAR
Sequence of Voltage-gated potassium channel subunit beta-2 (Rattus norvegicus) (P62483 whole entry, looked up): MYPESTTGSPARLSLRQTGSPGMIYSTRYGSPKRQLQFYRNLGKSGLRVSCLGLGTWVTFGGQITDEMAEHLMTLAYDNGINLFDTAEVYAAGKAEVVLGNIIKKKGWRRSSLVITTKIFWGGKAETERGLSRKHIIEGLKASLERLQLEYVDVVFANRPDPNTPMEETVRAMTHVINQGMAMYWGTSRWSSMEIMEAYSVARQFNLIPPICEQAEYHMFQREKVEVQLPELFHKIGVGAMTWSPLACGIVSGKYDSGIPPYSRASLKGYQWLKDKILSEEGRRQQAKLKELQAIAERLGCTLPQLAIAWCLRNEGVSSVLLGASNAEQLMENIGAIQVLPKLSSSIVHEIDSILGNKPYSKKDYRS

For the compound `OCc1nc(CO)n(Cc2ccccc2)n1`, the cell count in assay [1] was 447. For the same compound, the inhibition (commonly the change of the read-out against control, counted positive when it falls) was -17.6% (inactive) in assay [1], 42.4% (inactive) in assay [3], 7.11% (inactive) in assay [7] and 19.9% (inactive) in assay [8]. The inhibition of aggregation in assay [2] is -12.2% (inactive). Moreover, the nuclei count in assay [2] amounted to 112%; in assay [3], 86.8%. The figures for the fluorescence slope in assay [4] and in assay [6] were -0.501 (inactive) and 0.00536 (inactive), respectively. In addition, the NADPH fluorescence slope in assay [5] is -4.7e-05 (inactive).

Take `Cc1nc2ccccn2c1C(=O)NCCCN1CCOCC1`: the cell count in assay [1] amounted to 521. For the same compound, the inhibition in assay [1] is -7.5% (inactive); in assay [3], 11.8% (inactive); in assay [7], 4.89% (inactive); in assay [8], 12.3% (inactive). For the same compound, the inhibition of aggregation in assay [2] is 3% (inactive). The nuclei count in assay [2] and in assay [3] was 102% each time. Further, the results for the fluorescence slope in assay [4] and in assay [6] were -0.461 (inactive) and 0.0064 (inactive), respectively. In addition, the NADPH fluorescence slope in assay [5] was 0.000108 (inactive).

In the case of `COc1ccc(-n2nnnc2-c2cccc(OC)c2)cc1`, the cell count in assay [1] is 573. The inhibition in assay [1] is -45.9% (inactive); in assay [3] it was -101% (inactive); in assay [7], 34.8% (inactive); in assay [8], 47.8% (inactive). In addition, in assay [2], the inhibition of aggregation was -61.4% (inactive). Moreover, the results for the nuclei count in assay [2] and in assay [3] were 2.6% and 105%, respectively. Further, the fluorescence slope in assay [4] is -0.252 (inactive); in assay [6], 0.00701 (inactive). Moreover, in assay [5], the NADPH fluorescence slope was -3.1e-05 (inactive).

Turning to `Cc1cccc(Cn2c(=O)n(Cc3ccco3)c(=O)c3ccccc32)c1`, in assay [1], the cell count turned out to be 659. Moreover, the inhibition was 0.5% (inactive) in assay [1], -39% (inactive) in assay [3], 0.06% (inactive) in assay [7] and -5.18% (inactive) in assay [8]. In addition, in assay [2], the inhibition of aggregation is -10.9% (inactive). Further, the nuclei count in assay [2] turned out to be 122%; in assay [3], 113%. Besides, the fluorescence slope in assay [4] is -0.608 (inactive); in assay [6], 0.00404 (inactive). Also, the NADPH fluorescence slope in assay [5] was -3.9e-05 (inactive).

For `COCCNC(=O)c1cc2c(-c3ccccc3F)nn(C)c2s1`, the cell count in assay [1] turned out to be 401. Besides, the inhibition in assay [1] was -5.4% (inactive); in assay [3] it was -12.9% (inactive); in assay [7] it was 12.1% (inactive); in assay [8] it was -0.79% (inactive). The inhibition of aggregation in assay [2] was -28.5% (inactive). Further, the nuclei count in assay [2] stood at 96.8%; in assay [3], 120%. Also, the figures for the fluorescence slope in assay [4] and in assay [6] were -0.523 (inactive) and 0.00439 (inactive), respectively. Besides, in assay [5], the NADPH fluorescence slope was -3.7e-06 (inactive).

`Cc1[nH]c(=O)[nH]c(=O)c1S(=O)(=O)N(C)Cc1ccccc1`: the cell count in assay [1] worked out at 433. For the same compound, the inhibition is 1.1% (inactive) in assay [1], -90.2% (inactive) in assay [3], 3.97% (inactive) in assay [7] and 13.8% (inactive) in assay [8]. Besides, the inhibition of aggregation in assay [2] was -2.7% (inactive). Besides, the nuclei count in assay [2] and in assay [3] was 110% each time. The figures for the fluorescence slope in assay [4] and in assay [6] were -0.491 (inactive) and 0.00478 (inactive), respectively. Moreover, the NADPH fluorescence slope in assay [5] was 3.7e-05 (inactive).

Take `O=C(Nc1ccccc1)c1cccnc1N1CCOCC1`: the cell count in assay [1] amounted to 590. The inhibition in assay [1] is -11.1% (inactive); in assay [3] it was -36.4% (inactive); in assay [7], 4.9% (inactive); in assay [8] it was 19.1% (inactive). In assay [2], the inhibition of aggregation was -5.4% (inactive). For the same compound, the nuclei count is 110% in assay [2] and 84.1% in assay [3]. Further, the values for the fluorescence slope in assay [4] and in assay [6] were -0.449 (inactive) and 0.00425 (inactive), respectively. Also, the NADPH fluorescence slope in assay [5] is -0.000339 (inactive).

With `CN=C1CC(C)(C)CC(=O)/C1=C(/O)CCC(=O)NC`, in assay [1], the cell count came to 367. Also, the inhibition was 10.4% (inactive) in assay [1], 50.5% (inactive) in assay [3], 13% (inactive) in assay [7] and 15.4% (inactive) in assay [8]. Moreover, the inhibition of aggregation in assay [2] is 10.3% (inactive). In addition, the nuclei count was 104% in assay [2] and 90.9% in assay [3]. For the same compound, the fluorescence slope in assay [4] is -0.45 (inactive); in assay [6], 0.00526 (inactive). Moreover, the NADPH fluorescence slope in assay [5] is -1.9e-05 (inactive).

On to `COCCn1nnnc1C(C(C)C)N(Cc1cccnc1)Cc1ccccc1Cl` (centres undefined), for which, in assay [1], the cell count was 526. For the same compound, the inhibition is 2.1% (inactive) in assay [1], -72.3% (inactive) in assay [3], 9.31% (inactive) in assay [7] and 31.3% (inactive) in assay [8]. Further, the inhibition of aggregation in assay [2] was 8.9% (inactive). The nuclei count in assay [2] came to 108%; in assay [3] it was 111%. Moreover, the fluorescence slope is -0.574 (inactive) in assay [4] and 0.00529 (inactive) in assay [6]. Besides, the NADPH fluorescence slope in assay [5] was 1.3e-05 (inactive).

In the case of `O=S(=O)(NCc1ccco1)c1cccc2cccnc12`, the cell count in assay [1] worked out at 336. The inhibition in assay [1] is 0% (inactive); in assay [3] it was -65.9% (inactive); in assay [7] it was 13.3% (inactive); in assay [8], 13% (inactive). Moreover, the inhibition of aggregation in assay [2] is -18.3% (inactive). Moreover, the nuclei count in assay [2] is 111%; in assay [3] it was 103%. The figures for the fluorescence slope in assay [4] and in assay [6] were -0.551 (inactive) and 0.00492 (inactive), respectively. In addition, the NADPH fluorescence slope in assay [5] was -1.2e-05 (inactive).

Consider `O=C(CCN1CCOCC1)Nc1cccc(Br)c1`, for which the cell count in assay [1] came to 354. Moreover, the inhibition is -5.1% (inactive) in assay [1], -70.3% (inactive) in assay [3], 16.1% (inactive) in assay [7] and 15.9% (inactive) in assay [8]. For the same compound, the inhibition of aggregation in assay [2] is -9.3% (inactive). The nuclei count in assay [2] was 134%; in assay [3], 125%. The figures for the fluorescence slope in assay [4] and in assay [6] were -0.409 (inactive) and 0.00691 (inactive), respectively. In addition, in assay [5], the NADPH fluorescence slope is 9.1e-05 (inactive).

On to `Nc1ccc(Sc2nnnn2-c2ccccc2)c(Cl)c1`, for which, in assay [1], the cell count is 312. The inhibition in assay [1] was -5.1% (inactive); in assay [3], -4% (inactive); in assay [7], 8.66% (inactive); in assay [8] it was 13% (inactive). Further, the inhibition of aggregation in assay [2] was 8% (inactive). In addition, the figures for the nuclei count in assay [2] and in assay [3] were 108% and 78.5%, respectively. In addition, the fluorescence slope in assay [4] was -0.468 (inactive); in assay [6] it was 0.00613 (inactive). The NADPH fluorescence slope in assay [5] was -3.4e-05 (inactive).

In the case of `CSc1ccccc1NC(=O)CN(Cc1ccccc1)S(C)(=O)=O`, the cell count in assay [1] was 768. Further, the inhibition is -15.1% (inactive) in assay [1], -78.6% (inactive) in assay [3], 21.8% (inactive) in assay [7] and 19.7% (inactive) in assay [8]. In assay [2], the inhibition of aggregation was -4.2% (inactive). The values for the nuclei count in assay [2] and in assay [3] were 115% and 103%, respectively. Besides, the fluorescence slope in assay [4] was -0.564 (inactive); in assay [6], 0.00609 (inactive). Moreover, the NADPH fluorescence slope in assay [5] is -3.2e-05 (inactive).

As for `Cn1c(SCc2cccc3ccccc23)nnc1-c1ccco1`, the cell count in assay [1] stood at 574. In addition, the inhibition was 1.6% (inactive) in assay [1], -63% (inactive) in assay [3], -8.19% (inactive) in assay [7] and -65.7% (inactive) in assay [8]. In addition, the inhibition of aggregation in assay [2] was 3.5% (inactive). Further, the nuclei count in assay [2] amounted to 101%; in assay [3] it was 103%. Further, the fluorescence slope is -0.545 (inactive) in assay [4] and 0.00593 (inactive) in assay [6]. The NADPH fluorescence slope in assay [5] is 2.1e-05 (inactive).

These data come from PubChem BioAssay.
